The text below walks through data of ChEMBL document CHEMBL3745705, “Discovery of Oral VEGFR-2 Inhibitors with Prolonged Ocular Retention That Are Efficacious in Models of Wet Age-Related Macular Degeneration” (J Med Chem, 2015).

Values after ≈ are worked out from the molar mass of the structure shown.

Data set [1] can be described thus: Aqueous solubility of the compound at pH 6.8. The note with it: aqueous medium.
Data set [2] is filed under the species Mus musculus. The experiment in a line: animal or person. The note with it: C57BL/6, po, read-out: INH.
Data set [3] concerns the target Voltage-gated inwardly rectifying potassium channel KCNH2 (Homo sapiens, UniProt Q12809). Briefly: Inhibition of human ERG channel by automated Q-patch assay.
A short description of data set [4]: Cmax in Brown Norway rat at 3 mg/kg, po or 1 mg/kg, iv by LC-MS/MS analysis. In kind it is ADME, organism-based. Particulars: in vivo.
The nature of data set [5]: Dose normalized AUC (0 to 24 hrs) in Brown Norway rat retina at 2 mg/kg, po. In kind it is ADME, organism-based. Particulars: in vivo.
The nature of data set [6]: Volume of distribution at steady state in Brown Norway rat at 3 mg/kg, po or 1 mg/kg, iv by LC-MS/MS analysis. In kind it is ADME, organism-based. Particulars: in vivo, read-out: Vdss.
In data set [7] the test system is Plasma. The experiment in a line: Dose normalized Cmax in Brown Norway rat plasma at 2 mg/kg, po. In kind it is ADME, organism-based. Particulars: in vivo. The essentials:
(§1)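 Single oral dose to three-month-old Brown Norway rats as a suspension in 0.5% MC/0.1% tween 80, WFI. Retina, posterior eye cup (RPE/choroid/sclera) and plasma collected from 2 rats per time point up to 144 h. Tissues homogenized, plasma proteins precipitated, drug quantified by LC-MS/MS.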

In data set [8] the test system is Rattus norvegicus. The experiment in a line: AUC (0 to 8 hrs) in Brown Norway rat at 3 mg/kg, po by LC-MS/MS analysis. In kind it is ADME, organism-based. Also on record: dose 3 mg/kg, time < 8 hr, route oral. Particulars: in vivo.
Data set [9] deals with Mus musculus. The experiment in a line: Antiangiogenic activity in po dosed C57BL/6 mouse laser-induced choroidal neovascularization assessed as inhibition of neovascular lesion formation administered qd for 6 days measured on day 7 by microscopic analysis. Particulars: C57BL/6, po. In kind it is functional.
The nature of data set [10]: Drug uptake in Brown Norway rat posteior eye cup at 2 mg/kg, po. In kind it is ADME, organism-based. The note with it: in vivo. The essentials:
as §1

For data set [11], the system named is Plasma. The experiment in a line: Dose normalized plasma concentration in Brown Norway rat plasma at 2 mg/kg, po measured at 24 hrs by LC-MS/MS analysis. The note with it: in vivo. In kind it is ADME, organism-based. The essentials: as §1
Data set [12] can be described thus: Dose normalized Cmax in Brown Norway rat posteior eye cup at 2 mg/kg, po. In kind it is ADME, organism-based. The note with it: in vivo. The procedure, abridged: as §1
Data set [13] can be described thus: Dose normalized Cmax in Brown Norway rat retina at 2 mg/kg, po. Particulars: in vivo. In kind it is ADME, organism-based. The essentials:
as §1

Data set [14] concerns Plasma. Briefly: Dose normalized AUC (0 to 24 hrs) in Brown Norway rat plasma at 2 mg/kg, po. In kind it is ADME, organism-based. Particulars: in vivo.
For data set [15], the system named is Rattus norvegicus. The experiment in a line: Antiangiogenic activity in po dosed Brown Norway rat laser-induced choroidal neovascularization model assessed as inhibition of neovascular lesion formation administered qd for 14 days by microscopic analysis. In kind it is functional. Particulars: 336 h. The procedure, abridged:
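Male Brown Norway rats, about 12 weeks old, dosed by oral gavage starting about 1 h before laser. Lesions were made under ketamine/xylazine i.p. (40–80 / 5–10 mg/kg) with 532 nm laser pulses (30 ms, 190 mW, 200 µm spot), about 4 lesions per eye and 10 rats per group. Vessels were labelled with i.v. 2,000 kD FITC dextran, eyes fixed in 4% paraformaldehyde, and CNV area measured blinded.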

A short description of data set [16]: Dose normalized AUC (0 to 24 hrs) in Brown Norway rat posteior eye cup at 2 mg/kg, po. The note with it: in vivo. In kind it is ADME, organism-based.
Data set [17] has as its system Rattus norvegicus. Briefly: Oral bioavailability in Brown Norway rat at 3 mg/kg by LC-MS/MS analysis. In kind it is ADME, organism-based. Particulars: in vivo.
Data set [18] is described as follows: Dose normalized drug uptake in Brown Norway rat retina at 2 mg/kg, po by LC-MS/MS analysis. In kind it is ADME, organism-based. Particulars: in vivo. The procedure, abridged: as §1
The nature of data set [19]: Half life in Brown Norway rat at 3 mg/kg, po or 1 mg/kg, iv by LC-MS/MS analysis. In kind it is ADME, organism-based. Particulars: in vivo.
In data set [20] the test system is Plasma. Briefly: Dose normalized Cmax in Brown Norway rat plasma at 6 mg/kg, po. In kind it is ADME, organism-based. Particulars: in vivo.
Data set [21] concerns the target Mast/stem cell growth factor receptor Kit (Homo sapiens, UniProt P10721). The experiment in a line: Inhibition of c-Kit (unknown origin). The essentials: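 Selectivity measured in a 62-kinase panel, with results reported as IC50 (µM).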
A short description of data set [22]: Dose normalized Cmax in Brown Norway rat retina at 6 mg/kg, po. In kind it is ADME, organism-based. The note with it: in vivo.
Data set [23] can be described thus: Dose normalized AUC (0 to 24 hrs) in Brown Norway rat posteior eye cup at 6 mg/kg, po. In kind it is ADME, organism-based. The note with it: in vivo.
For data set [24], the system named is Plasma. The experiment in a line: Dose normalized plasma concentration in Brown Norway rat plasma at 6 mg/kg, po measured at 24 hrs by LC-MS/MS analysis. In kind it is ADME, organism-based. The note with it: in vivo.
Data set [25] in a line: Dose normalized AUC (0 to 24 hrs) in Brown Norway rat retina at 6 mg/kg, po. The note with it: in vivo. In kind it is ADME, organism-based.
Data set [26] can be described thus: Dose normalized Cmax in Brown Norway rat posteior eye cup at 6 mg/kg, po. In kind it is ADME, organism-based. The note with it: in vivo.
Data set [27] in a line: Dose normalized drug uptake in Brown Norway rat retina at 6 mg/kg, po by LC-MS/MS analysis. The note with it: in vivo. In kind it is ADME, organism-based.
Data set [28] is described as follows: Dose normalized drug uptake in Brown Norway rat posteior eye cup at 6 mg/kg, po. The note with it: in vivo. In kind it is ADME, organism-based.
For data set [29], the system named is Plasma. The experiment in a line: Dose normalized AUC (0 to 24 hrs) in Brown Norway rat plasma at 6 mg/kg, po. In kind it is ADME, organism-based. The note with it: in vivo.

Sequence of Voltage-gated inwardly rectifying potassium channel KCNH2 (Q12809 whole entry): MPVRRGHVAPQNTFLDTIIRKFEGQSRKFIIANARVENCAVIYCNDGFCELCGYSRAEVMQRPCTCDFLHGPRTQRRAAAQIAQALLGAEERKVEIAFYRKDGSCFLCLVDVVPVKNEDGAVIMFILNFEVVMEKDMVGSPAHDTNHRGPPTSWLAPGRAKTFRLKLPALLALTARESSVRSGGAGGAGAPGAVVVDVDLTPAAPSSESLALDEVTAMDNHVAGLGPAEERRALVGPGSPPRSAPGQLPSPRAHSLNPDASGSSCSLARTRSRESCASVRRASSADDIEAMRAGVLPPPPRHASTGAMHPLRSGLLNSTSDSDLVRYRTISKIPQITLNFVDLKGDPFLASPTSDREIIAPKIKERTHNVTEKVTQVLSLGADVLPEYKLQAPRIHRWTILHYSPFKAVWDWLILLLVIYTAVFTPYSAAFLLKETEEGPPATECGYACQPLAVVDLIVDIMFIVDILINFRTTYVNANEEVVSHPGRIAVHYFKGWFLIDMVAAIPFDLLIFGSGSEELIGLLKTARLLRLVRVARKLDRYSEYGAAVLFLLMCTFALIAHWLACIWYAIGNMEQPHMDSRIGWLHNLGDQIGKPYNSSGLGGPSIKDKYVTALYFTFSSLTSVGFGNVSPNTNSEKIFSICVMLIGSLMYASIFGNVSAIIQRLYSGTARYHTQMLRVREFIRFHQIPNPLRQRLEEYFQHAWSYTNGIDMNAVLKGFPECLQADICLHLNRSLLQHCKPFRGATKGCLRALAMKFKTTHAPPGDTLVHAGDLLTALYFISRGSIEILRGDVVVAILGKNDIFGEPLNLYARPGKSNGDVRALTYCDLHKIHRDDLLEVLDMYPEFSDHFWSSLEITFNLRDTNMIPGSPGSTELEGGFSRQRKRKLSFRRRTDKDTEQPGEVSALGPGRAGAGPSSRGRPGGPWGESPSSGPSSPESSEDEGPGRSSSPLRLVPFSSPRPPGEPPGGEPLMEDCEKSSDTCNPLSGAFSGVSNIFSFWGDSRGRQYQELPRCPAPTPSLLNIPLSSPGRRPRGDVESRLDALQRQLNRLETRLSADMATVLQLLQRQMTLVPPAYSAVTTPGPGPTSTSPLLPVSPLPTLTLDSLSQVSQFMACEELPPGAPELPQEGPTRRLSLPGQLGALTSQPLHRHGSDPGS
Sequence of Mast/stem cell growth factor receptor Kit (P10721 whole entry): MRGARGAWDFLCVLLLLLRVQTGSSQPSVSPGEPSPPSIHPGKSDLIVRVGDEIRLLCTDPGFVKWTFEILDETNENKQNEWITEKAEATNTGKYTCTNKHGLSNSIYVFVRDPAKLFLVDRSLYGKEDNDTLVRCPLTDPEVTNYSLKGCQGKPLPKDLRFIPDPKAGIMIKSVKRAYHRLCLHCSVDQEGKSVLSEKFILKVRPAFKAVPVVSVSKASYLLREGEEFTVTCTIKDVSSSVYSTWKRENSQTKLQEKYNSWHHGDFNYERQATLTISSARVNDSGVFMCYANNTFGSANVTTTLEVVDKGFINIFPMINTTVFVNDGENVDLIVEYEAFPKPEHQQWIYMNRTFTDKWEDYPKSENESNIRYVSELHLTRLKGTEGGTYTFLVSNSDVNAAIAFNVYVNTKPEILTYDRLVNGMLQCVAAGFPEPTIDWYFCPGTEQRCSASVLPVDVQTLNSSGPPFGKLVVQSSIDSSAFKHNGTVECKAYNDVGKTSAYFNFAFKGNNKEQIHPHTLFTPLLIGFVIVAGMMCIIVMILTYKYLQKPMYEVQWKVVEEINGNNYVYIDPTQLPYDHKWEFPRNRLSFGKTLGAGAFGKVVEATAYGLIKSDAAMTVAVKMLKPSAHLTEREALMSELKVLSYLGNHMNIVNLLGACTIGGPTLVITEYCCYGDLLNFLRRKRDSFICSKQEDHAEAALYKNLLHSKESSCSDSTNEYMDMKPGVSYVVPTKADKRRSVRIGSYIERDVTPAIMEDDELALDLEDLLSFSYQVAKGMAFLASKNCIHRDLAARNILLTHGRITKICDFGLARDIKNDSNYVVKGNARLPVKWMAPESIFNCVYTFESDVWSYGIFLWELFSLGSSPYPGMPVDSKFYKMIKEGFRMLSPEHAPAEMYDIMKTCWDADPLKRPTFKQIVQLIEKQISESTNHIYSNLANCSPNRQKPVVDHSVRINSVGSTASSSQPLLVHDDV

The solubility is the dissolved amount per volume that the medium holds. Low readings indicate little dissolved substance, high ones much dissolved substance. In [1], `Cc1cncc(NC(=O)n2ccc3cc(Oc4ncnc5c4CCNC5)ccc32)c1` registered a solubility of 190 µM (≈ 76.1 µg/mL).

Consider `C[C@H]1NCc2ncnc(Oc3ccc4c(ccn4C(=O)Nc4cccc(C(F)(F)F)c4)c3)c21`, for which, in the data set filed under Mus musculus [2], the inhibition in vivo at 10 mg/kg amounted to 0%.

As to `C[C@@H]1NCc2ncnc(Oc3ccc4c(ccn4C(=O)Nc4cc(C(C)(C)C)on4)c3)c21`, in the data set listed under Mus musculus [2], the inhibition in vivo at 10 mg/kg came out at 33%.

For `C[C@H]1Cc2c(ncnc2Oc2ccc3c(ccn3C(=O)Nc3cc(C(C)(C)C)on3)c2)CN1`, the inhibition in vivo at 10 mg/kg in the data set listed under Mus musculus [2] was 96%.

Broadly, the IC50 is the concentration at which inhibition is half-maximal. For `CC(C)(C)c1cc(NC(=O)n2ccc3cc(Oc4ncnc5c4CCNC5)ccc32)no1`, in the data set listed under Mus musculus [2], the inhibition in vivo at 10 mg/kg is 83%. The solubility in data set [1] was found to be 167 µM (≈ 72.2 µg/mL). In data set [3], this compound gave a half-inhibitory concentration (IC50) of 7 µM.

As to `CC1(c2cc(NC(=O)n3ccc4cc(Oc5ncnc6c5CNC6)ccc43)n[nH]2)CC1`, the inhibition in vivo at 10 mg/kg in the data set listed under Mus musculus [2] is 43%. The compound further showed a solubility in [1] of 489 µM (≈ 203 µg/mL).

As usually defined, the Cmax is the maximum level reached in the sampled fluid or tissue. As a reminder, the AUC is concentration integrated over time. Low readings indicate low exposure, high ones high exposure. In general, ED50 refers to the dose at which the effect has come halfway, by size or by number of responders. One may read the half-life as the time needed for the level to fall by half in the phase considered. Compound `O=C(Nc1cc(C2CC2)on1)n1ccc2cc(Oc3ncnc4c3CNC4)ccc21` displayed a Cmax in data set [4] of 11 µM. Also, the AUC/dose in data set [5] is 2692 nM·h/mg/kg; in the data set with Plasma [14], 15014 nM·h/mg/kg; in data set [16], 92954 nM·h/mg/kg. Further, in data set [6], the Vd was 0.5 L/kg. For the same compound, the figures for the Cmax/dose (with Plasma [7]; in data set [12]; in data set [13]) were 3225 nM/mg/kg, 5293 nM/mg/kg and 337 nM/mg/kg, respectively. For the same compound, the inhibition in vivo at 10 mg/kg in the data set filed under Mus musculus [2] was found to be 98%. The compound also displayed an exposure (AUC) in the data set with Rattus norvegicus [8] of 29.4 µM·h. Moreover, the median effective dose (ED50) in the data set on Mus musculus [9] stood at 1.8 mg/kg; with Rattus norvegicus [15], 0.7 mg/kg. In addition, the figures for the ED90 with Mus musculus [9] and in the data set on Rattus norvegicus [15] were 4.8 mg/kg and 2.7 mg/kg, respectively. For the same compound, the Druguptake/dose in data set [10] amounted to 3344 nM/mg/kg; in data set [18], 65 nM/mg/kg. This compound also returned a Cp/dose with Plasma [11] of 6 nM/mg/kg. Moreover, the concentration in solution in [1] (solubility) was 110 µM (≈ 44.3 µg/mL). The compound further came in with a F in the data set on Rattus norvegicus [17] of 100%. The compound further had a half-life in data set [19] of 1.2 h. Further, the concentration for half-maximal inhibition (IC50) in data set [3] is above 30 µM.

As to `O=C(Nc1cccc(C(F)(F)F)c1)n1ccc2cc(Oc3cc(CO)ncn3)ccc21`, the inhibition in vivo at 10 mg/kg in the data set listed under Mus musculus [2] worked out at 45%.

On to `O=C(Nc1cccc(C(F)(F)F)c1)n1ccc2cc(Oc3ncnc4c3CNCC4)ccc21`, for which the inhibition in vivo at 10 mg/kg in the data set listed under Mus musculus [2] came out at 0%.

For `C[C@H]1Cc2c(ncnc2Oc2ccc3c(ccn3C(=O)Nc3cc(C4(C)CC4)n[nH]3)c2)CN1`, the highest level in data set [4] (Cmax) was 0.514 µM. The Vd in data set [6] is 5.6 L/kg. For the same compound, in the data set listed under Mus musculus [2], the inhibition in vivo at 10 mg/kg stood at 67%. Moreover, the Cmax/dose turned out to be 68 nM/mg/kg with Plasma [20], 170 nM/mg/kg in data set [22] and 1067 nM/mg/kg in [26]. This compound also gave an exposure (AUC) in the data set with Rattus norvegicus [8] of 2.49 µM·h. Further, the values for the ED50 in the data set with Mus musculus [9] and with Rattus norvegicus [15] were 3.4 mg/kg and 2.9 mg/kg, respectively. In addition, the ED90 in the data set with Mus musculus [9] came out at 19.6 mg/kg; with Rattus norvegicus [15], 14.6 mg/kg. Moreover, the IC50 in data set [21] worked out at 0.6 µM. Also, the AUC/dose in data set [23] stood at 22266 nM·h/mg/kg; in data set [25], 3215 nM·h/mg/kg; in the data set on Plasma [29], 598 nM·h/mg/kg. Besides, in the data set on Plasma [24], the Cp/dose is 1.6 nM/mg/kg. Also, in the data set with Rattus norvegicus [17], the F was determined as 81%. Also, the half-life in data set [19] is 2.3 h. Also, the Druguptake/dose in [27] is listed as 122 nM/mg/kg; in [28], 1067 nM/mg/kg.

Turning to `CC(C)c1cc(NC(=O)n2ccc3cc(Oc4ncnc5c4CCNC5)ccc32)n[nH]1`, the inhibition in vivo at 10 mg/kg in the data set listed under Mus musculus [2] is 0%. The solubility in data set [1] came out at 833 µM (≈ 348 µg/mL).

On to `C[C@@H]1Cc2c(ncnc2Oc2ccc3c(ccn3C(=O)Nc3cc(C4(C)CC4)[nH]n3)c2)CN1`, for which the inhibition in vivo at 10 mg/kg in the data set listed under Mus musculus [2] came out at 48%.

Regarding `Nc1cc(Oc2ccc3c(ccn3C(=O)Nc3cccc(C(F)(F)F)c3)c2)ncn1`, the inhibition in vivo at 10 mg/kg in the data set listed under Mus musculus [2] was 44%. Besides, the solubility in data set [1] was below 5 µM.

In the case of `CNCc1cc(Oc2ccc3c(ccn3C(=O)Nc3ccc(F)c(C(F)(F)F)c3)c2)ncn1`, the inhibition in vivo at 10 mg/kg in the data set filed under Mus musculus [2] stood at 92%.
